Source: ChEMBL document CHEMBL3867443, “Polyprenylated Tetraoxygenated Xanthones from the Roots of Hypericum monogynum and Their Neuroprotective Activities” (J Nat Prod, 2016)
Calls of active or inactive are those of the source. The rule behind the calls is not given here.

Key:
BV-2 = assay: Inhibition of LPS-induced NO production in […] preincubated for 2 hrs followed by LPS-stimulation measured after 18 hrs by Griess assay; assay type: functional, cell-based; settings: Mus musculus
Outline: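 BV2 cells seeded at 2.5 × 10^5 cells/mL and preincubated 2 h with compound, then LPS at 100 ng/mL final for 18 h. Supernatant was mixed 1:1 with Griess reagent for 10 min at room temperature and read at 540 nm. Inhibition = (AL − A0 − AC)/(AL − A0) × 100. IC50 reported as mean ± SEM of three independent experiments. L-NMMA was the positive control.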

[1] = Neuroprotective activity in rat PC12 cells assessed as reduction in corticosterone-induced lesions by measuring cell viability at 25 uM pretreated for 24 hrs followed by corticosterone-challenge after 48 hrs by MTT assay; assay type: functional, cell-based; settings: PC-12
Outline: (§1)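 PC12 cells seeded at 2 × 10^4 cells/well and pretreated 24 h with compound, then 200 μM corticosterone for 48 h. Fluoxetine 12.50 μM was the positive control. MTT absorbance read at 570 nm with 630 nm reference. Viability given as % of untreated control, mean ± SEM of three independent experiments, compared by ANOVA.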

[2] = Neuroprotective activity in rat PC12 cells assessed as reduction in corticosterone-induced lesions by measuring cell viability at 12.5 uM pretreated for 24 hrs followed by corticosterone-challenge after 48 hrs by MTT assay; assay type: functional, cell-based; settings: PC-12; outline: as §1
[3] = Neuroprotective activity in rat PC12 cells assessed as reduction in corticosterone-induced lesions by measuring cell viability at 6.25 uM pretreated for 24 hrs followed by corticosterone-challenge after 48 hrs by MTT assay; assay type: functional, cell-based; settings: PC-12; outline: as §1
Rattus norvegicus = organism: Rattus norvegicus; assay: Cytotoxicity against rat PC12 cells at 25 uM by MTT assay; assay type: toxicity, cell-based; settings: pc-12, 25 µM
Outline: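 PC12 cells in DMEM with 10% FBS, 5% horse serum and penicillin/streptomycin, 37 °C, 5% CO2. Seeded at 2 × 10^4 cells/well and exposed to compound at 25.00 μM. Viability was read by MTT.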

[4] = Cytotoxicity against […] BV2 cells assessed as cell viability by MTT assay relative to control; assay type: toxicity, cell-based, BV-2; set-up: concentration or dose not given beside the values; settings: mouse, read-out: Activity
Outline: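 BV2 microglia in DMEM with 10% heat-inactivated FBS and penicillin/streptomycin, 37 °C, 5% CO2. Viability was read by MTT in the cells used for the NO assay, which received 2 h compound pretreatment and then LPS at 100 ng/mL final for 18 h.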

PC-12 = assay: Decrease in corticosterone-induced intracellular calcium level in rat PC12 cells at 6.25 to 25 uM pretreated for 24 hrs followed by corticosterone-challenge after 48 hrs by Fluo-3AM dye-based flow cytometry; assay type: functional, cell-based
Outline: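 PC12 cells were pretreated 24 h with compound (6.25, 12.50, 25.00 μM) or fluoxetine 12.50 μM, then exposed to 200 μM corticosterone for 48 h. Cells were loaded with Fluo-3 AM and analysed by flow cytometry. Results are mean fluorescence intensity relative to vehicle control, mean ± SEM, n = 3.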

| SMILES | IC50 (BV-2) | Activity [1] | Activity [2] | Activity [3] | Activity (Rattus norvegicus) | viability [4] | Activity (PC-12) |
| --- | --- | --- | --- | --- | --- | --- | --- |
| CNC(=N)NCCC[C@H](N)C(=O)O [TILARGININE] | 39.3 µM | – | – | – | – | – | – |
| C=C(C)C(CC=C(C)C)Cc1c(O)cc(O)c2c(=O)c3ccc(O)c(O)c3oc12 (centres undefined) | 8.35 µM | 84.1% | 78.1% | 60.7% | Non-Toxic | > 90% | – |
| C=C(C)C(CC=C(C)C)Cc1c2c(c(O)c3c(=O)c4ccc(O)c(O)c4oc13)C=CC(C)(C)O2 (centres undefined) | > 50 µM | 65.4% | 71.2% | 64.8% | Non-Toxic | > 90% | – |
| C=C(C)C(CC=C(C)C)Cc1c(O)c(CC=C(C)C)c(O)c2c(=O)c3ccc(O)c(O)c3oc12 (centres undefined) | 5.66 µM | 66% | 60.2% | 57.5% | Non-Toxic | > 90% | – |
| C=C(C)[C@H](CC=C(C)C)Cc1c(O)c(C[C@@H](CC=C(C)C)C(=C)C)c2oc3c(O)c(O)ccc3c(=O)c2c1O | 7.47 µM | 92% | 83.8% | 78.4% | Non-Toxic | > 90% | Active |
| C=C(C)[C@H](CC=C(C)C)Cc1c(O)cc2oc3c(O)c(O)ccc3c(=O)c2c1O | 9.6 µM | 85.9% | 78.8% | 75.2% | Non-Toxic | > 90% | – |
| CNCCC(Oc1ccc(C(F)(F)F)cc1)c1ccccc1 (centres undefined) | – | – | 70.5% | – | – | – | – |
| C[C@]12C[C@H](O)[C@H]3[C@@H](CCC4=CC(=O)CC[C@@]43C)[C@@H]1CC[C@@H]2C(=O)CO | – | 52.8% | – | – | – | – | – |
